Compound activity: PubChem BioAssay, several laboratories
Compounds with a hit are over-represented: about 2.6% of the library has one in this group of screens.
SENP8 block-1: human SENP8 protease inhibitors, primary screen, biochemical, fluorescence, Nedd8 protein substrate, uHTS | Sentrin-specific protease 8 (Homo sapiens), Q96LD8 | recombinant SENP8 | inhibition, % at 20 µM | 0.64% of 360,000 active | AID 602440, 2012; in the data active = inhibition mostly above about 40%, no sharp cut-off; inactive = mostly below about 27%
Target sequence (Q96LD8 whole entry, looked up): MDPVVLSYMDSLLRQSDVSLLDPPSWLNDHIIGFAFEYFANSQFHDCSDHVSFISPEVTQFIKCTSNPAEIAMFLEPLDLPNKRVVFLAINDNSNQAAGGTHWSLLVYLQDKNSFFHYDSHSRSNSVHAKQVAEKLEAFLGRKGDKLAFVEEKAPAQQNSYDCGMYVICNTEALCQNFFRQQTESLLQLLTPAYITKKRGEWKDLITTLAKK
Platelet DG rel: inhibitors of platelet dense granule secretion, primary screen, cell-based, MLPCN, human platelets | 0.22% of 300,000 active | inhibition, %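 (compounds screened at 7.5 µM in platelet-rich plasma)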 | human platelet-rich plasma, SFLLRN dense granule ATP release, luminescence;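 active = mean replicate score, as percent of positive control, at or above 50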
SENP7 block: SENP7 protease inhibitors, primary screen, biochemical, luminescence, uHTS | recombinant SENP7, Z-RLRGG-aminoluciferin luminescence, 40 min | 1.5% of 330,000 active | Sentrin-specific protease 7 (Homo sapiens), Q9BQF6 | inhibition, % at 5 µM;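 active = inhibition above about 50% at the single test dose, limit read from the data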;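 also: plate controls were DMSO with enzyme for no effect and no enzyme buffer wells for full effect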
SENP8 block-2: SENP8 protease inhibitors, primary screen, biochemical, luminescence | Sentrin-specific protease 8 (Homo sapiens), Q96LD8 | purified SENP8, Z-RLRGG-aminoluciferin cleavage | inhibition, % at 10 µM | 1.2% of 330,000 active; in the data active = inhibition above about 50%
SENP1 inh: human SENP1 catalytic domain inhibitors, primary screen, biochemical, FRET, uHTS; Sentrin-specific protease 1 (Homo sapiens), Q9P0U3; recombinant SENP1 catalytic domain, CyPet-SUMO1-YPet FRET cleavage; inhibition, % at 10 µM; 0.21% of 360,000 active; AID 624204, 2012;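 active = inhibition at least 30% at 10 µM, raw YFP signal under a set limit, fluorescence ratio 0.5 to 1.5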;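 also: 0% = enzyme with DMSO and 100% = no enzyme wells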
Target sequence (Q9P0U3 419-644 limits assumed): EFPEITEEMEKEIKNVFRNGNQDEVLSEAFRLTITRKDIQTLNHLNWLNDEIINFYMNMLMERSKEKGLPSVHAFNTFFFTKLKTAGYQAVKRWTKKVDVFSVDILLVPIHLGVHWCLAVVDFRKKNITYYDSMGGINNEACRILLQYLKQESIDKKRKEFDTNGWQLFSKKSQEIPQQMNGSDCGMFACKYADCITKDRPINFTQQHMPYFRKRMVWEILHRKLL
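material = recombinant human SENP1 catalytic domain, His6-tagged | quantity = 20 pM enzyme | reagent = 25 nM SUMO1 FRET substrate | compound dosing = 10 µM single point, 0.5% DMSO | timing = 50 min enzyme reaction, room temperature, light-protected | detection = FRET, CFP and YFP emission | control set = no-enzyme low, enzyme-DMSO high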
SENP6 inh: SENP6 protease inhibitors, primary screen, biochemical, luminescence, uHTS. Sentrin-specific protease 6 (Homo sapiens), Q9GZR1. Recombinant SENP6 catalytic domain, aminoluciferin luminescence. inhibition, % at 10 µM. 1.8% of 330,000 active. AID 2599, 2010;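 active = inhibition above about 50% at the single tested dose, limit read from the data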;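 also: plate controls were DMSO wells with enzyme for no effect and DMSO wells lacking enzyme for full effect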
SENP8 confirm: SENP8 protease inhibitors, retest, confirmation, biochemical, luminescence, single concentration; AID 488912, 2010; 40% of 6,200 active; shares compounds with SENP7 block; inhibition, % at 12.5 µM; Recombinant SENP8, Z-RLRGG-aminoluciferin luminescence, 60 min;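 active = mean inhibition across replicates above about 50%, limit read from the data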
SENP6 confirm: SENP6 protease inhibitors, confirmation, biochemical, luminescence, single concentration | 58% of 6,200 active | recombinant SENP6, Z-RLRGG-aminoluciferin luminescence | shares compounds with SENP7 block | inhibition, % at 12.5 µM
SENP7 conf: SENP7 protease inhibitors, retest, confirmation, biochemical, luminescence, single concentration; recombinant SENP7, Z-RLRGG-aminoluciferin luminescence, 40 min; inhibition, % at 12.5 µM; shares compounds with SENP7 block; 69% of 6,200 active
Casp3 select: caspase-3 protease inhibitors, confirmation, selectivity assay for SENP inhibitor project, biochemical, single concentration. shares compounds with SENP7 block. purified caspase-3, Z-DEVD-aminoluciferin luminescence, 60 min. inhibition, % at 12.5 µM. 60% of 6,200 active. AID 488918, 2010;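 active = mean inhibition above about 50%, limit read from the data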;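 also: plate controls were enzyme with DMSO for no effect and wells without caspase-3 for full effect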
Target sequence (P42574 28-227 limits assumed): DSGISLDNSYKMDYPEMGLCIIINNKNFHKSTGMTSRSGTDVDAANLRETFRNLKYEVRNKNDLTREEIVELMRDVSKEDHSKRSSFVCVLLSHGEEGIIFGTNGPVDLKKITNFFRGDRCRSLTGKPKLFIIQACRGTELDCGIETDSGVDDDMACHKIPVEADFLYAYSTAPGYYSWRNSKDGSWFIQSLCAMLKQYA
Luc interf: counter-screen for SENP inhibitors: luminescence interference | Pre-incubated SENP8/Z-RLRGG-aminoluciferin, luciferase luminescence interference | 39% of 6,200 active | shares compounds with SENP7 block | inhibition, % at 12.5 µM;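 active = mean inhibition above about 50% when retested at one dose, limit read from the data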;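 also: plate controls were DMSO wells with completed reaction for no effect and substrate without enzyme for full effect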
* hit, by the source's call; / = no result given.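 The calls were made as follows, unless noted: active = mean inhibition above about 50% in the one-dose retest (limit read from the data); inactive = the rest.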

SMILES	SENP8 block-1	Platelet DG rel	SENP7 block	SENP8 block-2	SENP1 inh	SENP6 inh	SENP8 confirm	SENP6 confirm	SENP7 conf	Casp3 select	Luc interf
COc1ccc(NC(=O)N2CCCC2C(=O)NC2CCCC2)cc1 (stereo not drawn)	7	5	3	2	2	-33	/	/	/	/	/
c1ccc(-c2ccc(-c3ccncn3)cc2)cc1	-99	2	84*	51*	-2	61*	6	16	32	26	11
C=CCSc1nnc(-c2ccccc2N=Cc2c(C)[nH]n(-c3ccccc3)c2=O)c(=O)[nH]1	40	9	9	14	6	8	/	/	/	/	/
O=C(O)c1ccccc1Nc1ccc(OC(F)F)cc1	15	-2	21	55*	1	10	61*	60*	80*	66*	74*
Cc1nn(C)c(C)c1C1Nc2ccccc2C(=O)N1O (stereo not drawn)	-12	1	-1	-6	0	-4	/	/	/	/	/
O=C(CCCN1C(=O)/C(=C/c2cccc(Br)c2)SC1=S)N1CCOCC1	9	-14	10	27	1	64*	33	58*	65*	11	26
Cc1ccc(C(=O)OCC(=O)NC(C)c2ccccc2)s1 (stereo not drawn)	6	/	4	-11	1	-2	/	/	/	/	/
Cc1c(C(=O)Nc2ccccn2)oc2ccccc12	2	11	76*	57*	3	64*	1	55*	79*	56*	56*
O=C(N/N=C/c1ccc2c(c1)OCO2)c1ccc2c(c1)OCO2	-70	-14	10	0	2	8	/	/	/	/	/
COc1ccc(SCC(=O)Nc2ccccc2Cl)cc1	8	-1	-7	-4	1	-2	/	/	/	/	/
Cc1ccc(C(=O)/C=C\NCc2ccccc2)cc1	12	-1	-6	-22	-23	-2	/	/	/	/	/
O=c1[nH]c(-c2ccncc2)nc2ccccc12	0	-3	5	-2	-2	-6	/	/	/	/	/
O=[N+]([O-])c1ccc2c(c1)C(=NO)c1cc(Cl)c(Cl)cc1-2	4	/	/	/	3	/	/	/	/	/	/
CC1=NN(c2ccccc2)C(=O)/C1=C/c1c(O)n(-c2ccc(F)c(Cl)c2)[nH]c1=O	/	17	-6	78*	/	84*	5	66*	59*	4	55*
CCn1c(SCC(=O)N2CCCC2)nc2ccccc21	2	-13	-4	-9	1	3	/	/	/	/	/
Cc1cccc(/C=N\NC(=O)c2ccc(Cl)cc2)c1O	2	1	73*	12	-5	37	7	19	29	60*	5
COc1cc(/C=C/c2ccc3cccc(O)c3n2)cc(Cl)c1OC	-63	-1	55*	47	7	58*	-15	23	-3	13	5
Cc1cc(C)c(S(=O)(=O)Nc2cc(SCC(=O)O)c(O)c3ccccc23)cc1C	/	-6	/	/	/	/	/	/	/	/	/
N#Cc1c(/N=C/c2cc(Br)cs2)sc2c1CCC2	12	2	8	-13	-5	-17	/	/	/	/	/
CCCCc1ccc(S(=O)(=O)NC(=O)C2(C)CCN2C(=O)C/C=C/c2ccccc2)cc1 (stereo not drawn)	2	/	/	/	-2	/	/	/	/	/	/
Nc1ccc2nc(-c3ccccc3)[nH]c2c1	-318	4	46	34	-23	70*	61*	65*	89*	90*	76*
Cc1cc(-c2nnc(SCC(=O)Nc3ccccc3Cl)n2C)no1	7	14	-7	1	0	-10	/	/	/	/	/
C=CCN(CC(=O)NC1CC1)S(=O)(=O)c1cccc(C(F)(F)F)c1	3	/	-4	-17	-2	-8	/	/	/	/	/
COc1ccc(-c2cc(C(=O)O)c3ccccc3n2)c(OC)c1	-458	-1	-3	-1	-3	26	/	/	/	/	/
Cc1ccc(NC(=O)c2cccc(C(=O)Nc3ccc(C)cc3C(=O)O)c2)c(C(=O)O)c1	6	-7	-8	24	4	20	/	/	/	/	/
SMILES	SENP8 block-1	Platelet DG rel	SENP7 block	SENP8 block-2	SENP1 inh	SENP6 inh	SENP8 confirm	SENP6 confirm	SENP7 conf	Casp3 select	Luc interf
CCCC(=O)Nc1ccc(C(=O)Nc2cccc(OC)c2)cc1	7	15	41	31	1	13	/	/	/	/	/
O=c1cc(-c2ccccc2)[nH]n1-c1nc2ccccc2[nH]1	-264	3	11	24	-64	65*	35	52*	85*	78*	49
O=C(/C=C/Nc1ccc(F)cc1F)c1ccc(Br)cc1	-64	-3	67*	0	-101	16	-6	-3	-1	17	3
CC(=O)NCCc1nc2ccccc2n1CCc1ccccc1	-1	3	/	/	5	/	/	/	/	/	/
O=C(N/N=C/c1ccccc1)c1[nH]ncc1Br	6	40	95*	86*	0	91*	89*	88*	98*	95*	40
Nc1ccccc1C(=O)/C=C/c1ccc2c(c1)OCO2	-7	18	94*	66*	-3	84*	90*	81*	93*	55*	73*
Fc1ccc(Nc2nc(-c3cccnc3)cs2)cc1	1	2	34	2	2	25	/	/	/	/	/
CCS(=O)(=O)c1ccc(O)c(NC(=O)Nc2ccccc2OC)c1	19	3	5	-5	-1	-12	/	/	/	/	/
